Kir21 inh – inhibitors of mouse Kir2.1 inward-rectifier potassium channel | B-score at 10 µM | actives 0.85% (n = 310,000) | HEK293-Kir2.1, FluxOR thallium flux fluorescence; active compounds read low;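 active means fluorescence ratio B-score at or below minus 3 SD of library scores, with starting-brightness B-score within 2 SD, cut at about -4.2 in these data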;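 further: channel flux triggered by added potassium and thallium sulfate stimulus; B-score of peak minus minimum fluorescence over baseline after thallium stimulus; more negative B-score means stronger Kir2.1 block with less thallium influx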
SR-BI DiI inh – inhibitors of mouse SR-BI mediated HDL lipid uptake; Q61009; ldlA[mSR-BI] CHO cells, DiI-HDL uptake fluorescence, 3 h; inhibition, % at 12.5 µM; actives 0.96% (n = 320,000); AID 488896;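 active means mean replicate inhibition of at least 70% and a set share of replicates each scoring 70 or more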;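 further: 0% = median of neutral control wells and 100% = median of positive control wells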
SR-BI DiI-HDL act – activators of SR-BI mediated HDL lipid uptake | CHO ldlA[mSR-BI] cells, DiI-HDL uptake fluorescence, 3 h; 100 = double the neutral-control signal | activation, % at 12.5 µM | actives 0.096% (n = 320,000) | AID 504775;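 active means mean replicate activation of at least 60% and every replicate at or above 60%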;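 further: 0% = median plate neutral-control signal and 100% = twice that signal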
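Assay system: CHO ldlA[mSR-BI] cells, LDL receptor-null, SR-BI overexpressing; medium: Ham's F12 with 0.5% BSA, HEPES 25 mM, pH 7.4; also added: DiI-HDL 10 µg/mL; timing: 3 h uptake period with compound, 37 °C; signal: DiI fluorescence, bottom read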
TMEM16A inh – inhibitors of mouse TMEM16A calcium-activated chloride channel; actives 1.2% (n = 310,000); normalized B-score (activity score, 25-100; higher = stronger inhibition) at 10 µM; HEK293 TMEM16A/YFP iodide influx fluorescence, ionomycin; Q8BHY3; AID 588511;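 active means ratio plate-corrected score three or more library SD toward inhibition, starting fluorescence score within five deviations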;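 further: score derived from kinetic fluorescence span divided by baseline fluorescence per well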
TMEM16A act – mouse TMEM16A channel activation, primary screen; Q8BHY3; HEK293 TMEM16A/YFP-H148Q/I152L, iodide quench fluorescence; active compounds read low; B-score at 10 µM; actives 0.3% (n = 340,000); AID 623877;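 active means fluorescence-ratio B-score plate-corrected deviation score at least 3 library SD below zero, with starting fluorescence score within 5 deviations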;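 further: channel opened by trigger with iodide after compound preincubation; score built on the fluorescence ratio of max minus min over baseline; more negative score means more quench and so TMEM16A activation or potentiation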
DNA FID counter – counter-screen for HCV NS3 helicase inhibitors: DNA intercalator displacement; DNA fluorescent intercalator displacement, fluorescence; inhibition, % at 7.9 µM; actives 0.17% (n = 290,000); AID 1845; in the data active means inhibition above about 37%;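 further: 0% = vehicle and 100% = reference compound; higher means more ethidium bromide displaced from hairpin DNA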
An asterisk follows results filed as active; i = inactive; . = no result shown. Only some compounds are listed: those with a hit (about 3% of all), similar ones and a draw of the others.

SMILES	Kir21 inh	SR-BI DiI inh	SR-BI DiI-HDL act	TMEM16A inh	TMEM16A act	DNA FID counter
CNC(=O)c1ccc(-c2sc3nc(N4CCOCC4)c4c(c3c2N)CCCC4)o1	0.67	86.8*	-86.8	i	i	-23.2
COc1ccc(NS(=O)(=O)c2cccc(C(=O)NNC(=O)c3ccc(Br)o3)c2)cc1	-1.6	4.5	-4.5	i	i	.
Oc1ccccc1Nc1nc(NCc2ccccc2)c2ccccc2n1	-0.98	23.9	-23.9	100*	i	29.6
CCN(CC)C(=O)Cn1cc(C(=O)C(=O)NCCc2c[nH]c3ccccc23)c2ccccc21	2.24	34.2	-34.2	i	i	-41.7
COc1ccc(CCNC(=O)CSc2ccsc2[N+](=O)[O-])cc1OC	-4.49*	11.9	-11.9	i	i	-6.5
COc1ccc(-c2cn(-c3ccc(OC)cc3)c3[n+]2-c2ccccc2CC3)cc1	-3.53	-2.3	2.3	i	i	7.5
CN(Cc1ccc(C#CCCO)cc1)CC1CCCN(CCc2ccc(Cl)cc2)C1 (stereo unspecified)	-9.39*	6.4	-6.4	i	i	10.1
CN(C)S(=O)(=O)c1cccc(-c2nnc(SCc3ccc4c(c3)OCCO4)o2)c1	0.17	14.3	-14.3	i	-17.4*	-17.2
CCCCn1c(N)c(N(CC(C)C)C(=O)c2cccc(S(=O)(=O)N(CC)c3ccccc3)c2)c(=O)[nH]c1=O	.	-19.9	19.9	.	i	.
Cc1ccccc1NC(=O)Cc1nc(COC(=O)c2ccccn2)cs1	-0.99	-2.4	2.4	i	i	.
COc1cc(CNC(=O)c2ccccc2NC(=O)C2=C(C)OCCS2)cc(OC)c1OC	0.8	11.8	-11.8	i	i	-33.7
CCN(CC)c1ccc(NC(=O)CCN2C(=O)c3ccccc3S2(=O)=O)c(C)c1	0.36	18.7	-18.7	i	i	.
CCOc1ccc(/C=N/NC(=O)c2ccc(Cn3cc([N+](=O)[O-])cn3)o2)cc1	0.27	26.2	-26.2	i	i	-6.8
Cc1ccc(NC(=O)COC(=O)CNC(=O)C2CCCCC2)c(Br)c1	2.35	-13.6	13.6	i	i	-8.8
O=C(Nc1ccc(C2=NCCN2)cc1)c1ccc(C(=O)Nc2ccc(C3=NCCN3)cc2)c([N+](=O)[O-])c1	-0.82	35.7	-35.7	i	i	70.4*
COCCCN(C(=O)c1cc2c(s1)CCCCC2)c1c(N)n(Cc2ccccc2)c(=O)[nH]c1=O	-0.45	-12.5	12.5	i	i	.
Cc1cc(C)c(C#N)c(SCC(O)COc2ccc(Br)cc2)n1 (stereo unspecified)	-3.04	4.7	-4.7	i	i	-25.0
Cc1ccc(OCC(=O)N(Cc2cccc(Cl)c2)C2CCS(=O)(=O)C2)cc1C (stereo unspecified)	-0.86	19.6	-19.6	i	-40.1*	-50.7
c1ccc(CSc2nnnn2-c2cccc3ccccc23)nc1	-7.37*	3.2	-3.2	i	i	-14.4
CCOC(=O)c1c(NC(=O)Cc2ccccc2)sc2c1CC(C)(C)NC2(C)C	-1.26	-26.2	26.2	i	i	24.1
COc1ccc(OC)c(/C=N/NC(=O)c2cc3c(OC)c(OC)ccc3[nH]2)c1	1.08	71.9*	-71.9	i	i	-18.9
O=C(NNC(=O)c1cc2ccccc2o1)c1ccc(Cl)cc1	1.14	i	510.5*	i	i	-0.5
COc1ccc(NS(=O)(=O)c2cccc(C(=O)N(C)Cc3ccc(SC)cc3)c2)cc1	0.26	-3.9	3.9	i	i	.
COc1cc2ccccc2cc1C(=O)Nc1ccccc1N1CCN(S(C)(=O)=O)CC1	-0.78	88.5*	-88.5	i	i	-8.5
OC1(c2ccc3c(c2)OCO3)CCN(Cc2ccc(F)cc2)CC1	-4.5*	.	.	i	i	2.5
SMILES	Kir21 inh	SR-BI DiI inh	SR-BI DiI-HDL act	TMEM16A inh	TMEM16A act	DNA FID counter
Cn1c(=O)c2c(nc3sccn32)n(C)c1=O	-0.94	-68.7	68.7*	i	i	-2.0
CCn1cc(SCC(=O)NCc2ccc3c(c2)OCO3)c2ccccc21	-4.72*	1.0	-1.0	i	i	-14.1
CCOC(=O)c1c(NC(=O)CSc2nccn2C)sc(C(=O)NC)c1C	0.49	2.8	-2.8	i	i	.
Cc1noc(C)c1COC(=O)c1cc(=O)[nH]c2ccccc12	.	-3.4	3.4	i	i	-13.6
O=C(NNC(=O)c1ccccc1O)c1ccc(NS(=O)(=O)c2ccc(F)cc2)cc1	-0.19	86.8*	-86.8	i	i	.
Cc1ccc(S(=O)(=O)N2CCN(C(=O)CCOc3cc(C)ccc3C)CC2)cc1	.	4.7	-4.7	.	-43.9*	.
Cc1ccccc1NC(=O)CSc1nnc(-c2ccco2)c(-c2ccco2)n1	-1.36	-2.5	2.5	25*	i	-23.6
